# From ChEMBL document CHEMBL1126779, “Antagonism of 1-(2,5-dimethoxy-4-methylphenyl)-2-aminopropane stimulus with a newly identified 5-HT2- versus 5-HT1C-selective antagonist” (J Med Chem, 1993)
# How the values were obtained:
# [1] = target: T1, 5-hydroxytryptamine receptor 1A (Rattus norvegicus, UniProt P19327); assay: Tested for binding affinity against 5-hydroxytryptamine 1A receptor from rat frontal cortical regions using [3H]8-OH-DPAT as radioligand
# T1 sequence (P19327 whole entry): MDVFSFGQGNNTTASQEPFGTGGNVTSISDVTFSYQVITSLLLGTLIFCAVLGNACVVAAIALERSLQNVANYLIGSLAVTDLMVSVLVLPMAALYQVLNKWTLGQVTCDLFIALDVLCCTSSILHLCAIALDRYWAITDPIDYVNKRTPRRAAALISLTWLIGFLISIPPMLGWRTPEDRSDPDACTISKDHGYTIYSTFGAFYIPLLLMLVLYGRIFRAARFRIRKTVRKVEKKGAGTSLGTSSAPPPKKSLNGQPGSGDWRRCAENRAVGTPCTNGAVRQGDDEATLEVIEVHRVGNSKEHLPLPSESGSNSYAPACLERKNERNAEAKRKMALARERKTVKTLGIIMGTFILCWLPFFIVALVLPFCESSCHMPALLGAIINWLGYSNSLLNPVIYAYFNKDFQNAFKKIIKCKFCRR
# [2] = target: T2, 5-hydroxytryptamine receptor 2C (Rattus norvegicus, UniProt P08909); assay: Tested for binding affinity against 5-hydroxytryptamine 1C receptor from rat frontal cortical regions using [3H]mesulergine as radioligand
# T2 sequence (P08909 whole entry): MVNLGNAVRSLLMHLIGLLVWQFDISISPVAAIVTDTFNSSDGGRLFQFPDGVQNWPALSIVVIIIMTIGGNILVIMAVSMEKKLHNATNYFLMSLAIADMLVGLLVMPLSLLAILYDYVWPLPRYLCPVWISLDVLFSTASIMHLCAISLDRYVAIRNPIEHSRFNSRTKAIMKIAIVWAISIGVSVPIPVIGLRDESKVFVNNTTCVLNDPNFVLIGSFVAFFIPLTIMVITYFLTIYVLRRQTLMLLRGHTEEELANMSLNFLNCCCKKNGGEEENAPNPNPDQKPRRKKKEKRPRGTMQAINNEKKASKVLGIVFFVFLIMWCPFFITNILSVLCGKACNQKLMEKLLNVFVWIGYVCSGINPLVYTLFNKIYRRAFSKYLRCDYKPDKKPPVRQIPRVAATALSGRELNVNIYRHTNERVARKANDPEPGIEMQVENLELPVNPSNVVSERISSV
# Summary of the method: (§1)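 Rat frontal cortex homogenate (male Sprague-Dawley) was washed and preincubated 15 min at 37 °C in 50 mM Tris HCl, 0.5 mM EDTA, 10 mM MgCl2, pH 7.4, with 0.1% ascorbate and 10^-6 M pargyline. Nonspecific binding was set with 1.0 µM mianserin. Tubes ran 15 min at 37 °C in triplicate before filtration.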
# [3] = target: Serotonin 2 (5-HT2) receptor (Rattus norvegicus, UniProt P30994+P08909+P14842); assay: Tested for binding affinity against 5-hydroxytryptamine 2 receptor from rat frontal cortical regions using [3H]ketanserin as radioligand; format: protein assay
# Summary of the method: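 Frontal cortex from male Sprague-Dawley rats was homogenized in Tris HCl/EDTA/MgCl2 buffer, pH 7.4, containing ascorbate and pargyline. Each triplicate tube held 5 mg wet tissue and 0.4 nM [3H]ketanserin, with nonspecific binding defined by 1.0 µM cinanserin. Incubation was 15 min at 37 °C, then glass-fiber filtration and an ice-cold wash. IC50 was converted to Ki using radioligand KD from saturation experiments.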
# [4] = target: Serotonin 2 (5-HT2) receptor (Rattus norvegicus) (UniProt P30994+P08909+P14842); assay: Selectivity ratio, Ki against 5-HT1C versus 5-HT2; format: protein assay
# Summary of the method: as §1, with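 “pargyline. […]” for “pargyline.”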
# D(1A) dopamine receptor = D(1A) dopamine receptor (Mus musculus, UniProt Q61616); assay: Tested for binding affinity against dopamine receptor D1
# D(2) dopamine receptor = D(2) dopamine receptor (Homo sapiens, UniProt P14416); assay: Tested for binding affinity against dopamine receptor D2
# D(2) dopamine receptor, sequence (P14416 whole entry): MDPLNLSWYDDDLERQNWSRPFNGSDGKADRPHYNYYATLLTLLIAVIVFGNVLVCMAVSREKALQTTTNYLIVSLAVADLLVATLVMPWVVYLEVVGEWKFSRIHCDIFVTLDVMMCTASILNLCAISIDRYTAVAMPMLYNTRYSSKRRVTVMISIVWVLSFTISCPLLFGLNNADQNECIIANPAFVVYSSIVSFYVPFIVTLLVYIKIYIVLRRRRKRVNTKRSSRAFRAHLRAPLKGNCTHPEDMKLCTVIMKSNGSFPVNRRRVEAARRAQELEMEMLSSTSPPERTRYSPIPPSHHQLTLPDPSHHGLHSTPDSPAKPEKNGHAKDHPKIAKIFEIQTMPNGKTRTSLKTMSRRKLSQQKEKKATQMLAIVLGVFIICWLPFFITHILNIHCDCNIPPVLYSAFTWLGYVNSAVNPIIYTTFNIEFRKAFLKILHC
# Serotonin 2 (5-HT2) receptor (Rattus norvegicus), sequence (P14842 whole entry, looked up, one chain of several): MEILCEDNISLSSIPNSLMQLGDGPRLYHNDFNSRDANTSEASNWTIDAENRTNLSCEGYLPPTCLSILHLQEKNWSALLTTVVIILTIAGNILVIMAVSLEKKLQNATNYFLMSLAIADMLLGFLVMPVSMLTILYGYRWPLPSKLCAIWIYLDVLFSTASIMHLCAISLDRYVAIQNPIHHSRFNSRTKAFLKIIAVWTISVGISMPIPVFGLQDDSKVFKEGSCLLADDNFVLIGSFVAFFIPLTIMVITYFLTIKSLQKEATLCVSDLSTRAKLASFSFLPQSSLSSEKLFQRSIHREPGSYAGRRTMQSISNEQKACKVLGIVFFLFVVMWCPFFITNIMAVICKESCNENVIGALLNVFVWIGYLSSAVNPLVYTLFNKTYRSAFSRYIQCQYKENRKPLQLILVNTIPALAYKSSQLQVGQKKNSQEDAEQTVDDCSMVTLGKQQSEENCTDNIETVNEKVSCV
# Serotonin 2 (5-HT2) receptor (Rattus norvegicus), sequence (P30994 whole entry, looked up, one chain of several): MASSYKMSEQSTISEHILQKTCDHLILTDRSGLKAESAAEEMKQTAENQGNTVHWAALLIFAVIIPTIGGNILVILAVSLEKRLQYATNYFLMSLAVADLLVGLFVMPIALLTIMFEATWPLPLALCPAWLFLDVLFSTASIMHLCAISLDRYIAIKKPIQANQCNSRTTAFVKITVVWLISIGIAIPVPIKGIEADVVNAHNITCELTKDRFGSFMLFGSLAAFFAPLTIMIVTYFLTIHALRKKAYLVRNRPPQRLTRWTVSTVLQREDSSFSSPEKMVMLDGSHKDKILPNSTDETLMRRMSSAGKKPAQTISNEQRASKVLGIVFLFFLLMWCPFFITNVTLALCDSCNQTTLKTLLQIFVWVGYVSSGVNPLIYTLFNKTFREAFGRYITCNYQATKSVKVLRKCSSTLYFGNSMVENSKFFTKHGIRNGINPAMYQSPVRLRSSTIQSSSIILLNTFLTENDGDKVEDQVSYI
# D(1A) dopamine receptor, sequence (Q61616 whole entry): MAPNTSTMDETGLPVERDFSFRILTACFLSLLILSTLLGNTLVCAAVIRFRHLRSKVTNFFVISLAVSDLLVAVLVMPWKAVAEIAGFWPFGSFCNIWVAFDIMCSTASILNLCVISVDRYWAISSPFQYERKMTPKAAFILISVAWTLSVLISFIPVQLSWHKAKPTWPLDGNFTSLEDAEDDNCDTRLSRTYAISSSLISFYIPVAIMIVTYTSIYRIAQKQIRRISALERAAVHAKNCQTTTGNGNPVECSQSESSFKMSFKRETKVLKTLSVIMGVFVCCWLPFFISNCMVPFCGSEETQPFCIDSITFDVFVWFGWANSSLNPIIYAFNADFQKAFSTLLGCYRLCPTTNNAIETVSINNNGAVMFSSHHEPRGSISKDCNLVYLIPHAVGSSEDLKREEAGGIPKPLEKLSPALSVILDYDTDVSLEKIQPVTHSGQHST
SMILES,Ki [1],Ki [2],Ki [3],Ratio [4],Ki (D(1A) dopamine receptor),Ki (D(2) dopamine receptor)
O=C1NCN(c2ccccc2)C12CCN(CCCOc1ccccc1)CC2,75 nM,> 10000 nM,5 nM,> 2000,–,–
O=C(CCCN1CCCCC1)c1ccc(F)cc1 [PRIMAPERONE],> 10000 nM,> 10000 nM,140 nM,> 70,–,–
O=C1NCN(c2ccccc2)C12CCN(CCCCc1ccc(F)cc1)CC2,110 nM,3200 nM,5 nM,650,–,–
O=C1NCN(c2ccccc2)C12CCN(CCCCc1ccccc1)CC2,85 nM,> 10000 nM,30 nM,> 300,–,–
O=C1NCN(c2ccccc2)C12CCNCC2,> 10000 nM,> 10000 nM,> 10000 nM,–,–,–
COc1ccc(OCCCN2CCC3(CC2)C(=O)NCN3c2ccccc2)cc1,445 nM,> 10000 nM,1000 nM,> 10,–,–
CN(c1ccccc1)C1CCN(CCCOc2ccc(F)cc2)CC1,110 nM,2870 nM,32 nM,90,–,–
O=C1NCN(c2ccccc2)C12CCN(CCCc1ccccc1)CC2,105 nM,> 10000 nM,230 nM,> 30,–,–
O=C1NCN(c2ccccc2)C12CCN(CCc1ccccc1)CC2,1020 nM,6000 nM,570 nM,10,–,–
O=C(c1ccc(F)cc1)C1CCN(CCCOc2ccc(F)cc2)CC1,285 nM,335 nM,8 nM,40,–,–
O=C(NC1CCN(CCCOc2ccc(F)cc2)CC1)c1ccccc1,–,> 10000 nM,70 nM,> 140,–,–
CN(C)CCCOc1ccc(F)cc1,–,> 10000 nM,295 nM,> 30,–,–
c1ccc(CCCCN2CCN(c3ccccc3)CC2)cc1,1 nM,–,–,–,–,–
O=C(CCCN1CCC(C(=O)c2ccc(F)cc2)CC1)c1ccc(F)cc1 [LENPERONE],305 nM,–,–,–,–,–
O=C(CCCN1CCC(NC(=O)c2ccccc2)CC1)c1ccc(F)cc1,–,> 10000 nM,70 nM,> 140,–,–
O=C1NCN(c2ccccc2)C12CCN(CCCCOc1ccccc1)CC2,30 nM,> 10000 nM,325 nM,> 30,–,–
NCCCC(=O)c1ccc(F)cc1,> 100000 nM,> 100000 nM,> 100000 nM,–,–,–
O=C1NCN(c2ccccc2)C12CCN(CCCOc1ccc([N+](=O)[O-])cc1)CC2,1160 nM,> 10000 nM,600 nM,> 10,–,–
CN(C)CCCC(=O)c1ccc(F)cc1,–,3300 nM,80 nM,40,–,–
O=C1NCN(c2ccccc2)C12CCN(CCCOc1ccc(F)cc1)CC2 [SPIRAMIDE],50 nM,4300 nM,2 nM,2100,2530 nM,3 nM
NCCCOc1ccc(F)cc1,–,> 10000 nM,1400 nM,> 5,–,–
O=C(Nc1ccccc1)C1CCN(CCCOc2ccc(F)cc2)CC1,–,> 10000 nM,95 nM,> 100,–,–
Fc1ccc(OCCCN2CCC(Nc3ccccc3)CC2)cc1,120 nM,3600 nM,88 nM,40,–,–
O=C(CCCN1CCC2(CC1)C(=O)NCN2c1ccccc1)c1ccc(F)cc1 [SPIPERONE],49 nM,–,–,–,–,–
O=C(CCCN1CCC(Cc2ccccc2)CC1)c1ccc(F)cc1,180 nM,1650 nM,50 nM,35,–,–
